Reference: ChEMBL document CHEMBL1165965, “Synthesis and structure-activity relationships of 1,2,3,4-tetrahydropyrido[2,3-b]pyrazines as potent and selective inhibitors of the anaplastic lymphoma kinase” (Bioorg Med Chem, 2010)

What was measured:
[1] = target: MAP kinase-interacting serine/threonine-protein kinase 2 (Homo sapiens) (UniProt Q9HBH9); experiment: Inhibition of MKNK2 at 1 uM
In short: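 Kinase-panel screen using KINOMEscan technology, with 250–400 kinases per panel. Each compound was tested at a single concentration, and inhibition of each kinase was recorded. Selectivity was summarised as S(90), the fraction of kinases inhibited by more than 90%.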

[2] = target: Bone morphogenetic protein receptor type-1B (Homo sapiens) (UniProt O00238); experiment: Inhibition of BMPR1B at 1 uM
[3] = target: T1, Dual specificity protein kinase TTK (Homo sapiens) (UniProt P33981); experiment: Inhibition of TTK at 1 uM
T1 sequence (whole entry): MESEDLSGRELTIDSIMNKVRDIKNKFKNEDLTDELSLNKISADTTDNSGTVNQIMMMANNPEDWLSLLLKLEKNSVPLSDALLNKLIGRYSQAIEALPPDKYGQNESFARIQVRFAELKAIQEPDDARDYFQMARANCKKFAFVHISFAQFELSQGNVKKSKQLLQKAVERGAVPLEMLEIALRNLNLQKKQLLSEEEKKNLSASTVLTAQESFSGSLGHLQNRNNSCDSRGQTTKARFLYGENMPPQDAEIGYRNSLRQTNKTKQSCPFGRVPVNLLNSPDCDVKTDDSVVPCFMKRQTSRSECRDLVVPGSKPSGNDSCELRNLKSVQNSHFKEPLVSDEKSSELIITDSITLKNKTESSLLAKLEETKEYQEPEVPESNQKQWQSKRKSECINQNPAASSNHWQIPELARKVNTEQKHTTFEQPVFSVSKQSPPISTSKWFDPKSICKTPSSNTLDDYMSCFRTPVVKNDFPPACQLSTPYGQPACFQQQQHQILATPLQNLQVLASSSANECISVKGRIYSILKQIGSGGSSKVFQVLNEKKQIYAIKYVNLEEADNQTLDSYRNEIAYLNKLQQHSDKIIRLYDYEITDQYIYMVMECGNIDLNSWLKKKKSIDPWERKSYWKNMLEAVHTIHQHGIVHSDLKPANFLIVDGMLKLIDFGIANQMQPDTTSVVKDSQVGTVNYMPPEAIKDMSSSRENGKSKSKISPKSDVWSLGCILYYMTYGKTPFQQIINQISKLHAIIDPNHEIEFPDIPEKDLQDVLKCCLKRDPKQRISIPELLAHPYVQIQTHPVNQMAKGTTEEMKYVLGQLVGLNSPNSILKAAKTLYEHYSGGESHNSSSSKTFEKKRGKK

[4] = target: Ephrin type-A receptor 4 (Homo sapiens) (UniProt P54764); experiment: Inhibition of EPHA4 at 1 uM
In short: (§1)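 Single-concentration screen using Ambit Bioscience KINOMEscan technology across a panel of 250–400 kinases. Per-kinase inhibition from this screen was summarized as S(90), the fraction of kinases inhibited by more than 90%.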

[5] = target: Casein kinase I isoform gamma-1 (Homo sapiens) (UniProt Q9HCP0); experiment: Inhibition of CSNK1G1 at 1 uM; in short: as §1
[6] = target: Dual specificity protein kinase CLK1 (Homo sapiens) (UniProt P49759); experiment: Inhibition of CLK1 at 1 uM
In short: (§2)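 Ambit KINOMEscan screen at a single concentration across a 250–400 kinase panel, recorded as percent inhibition. Selectivity was expressed as S(90), the fraction of kinases inhibited >90%.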

[7] = target: SRSF protein kinase 2 (Homo sapiens) (UniProt P78362); experiment: Inhibition of SRPK2 at 1 uM
[8] = target: Dual specificity tyrosine-phosphorylation-regulated kinase 1B (Homo sapiens) (UniProt Q9Y463); experiment: Inhibition of DYRK1B at 1 uM
[9] = target: Ribosomal protein S6 kinase alpha-5 (Homo sapiens) (UniProt O75582); experiment: Inhibition of RPS6KA5 N-terminal domain1 at 1 uM
[10] = target: Calcium/calmodulin-dependent protein kinase type II subunit delta (Homo sapiens) (UniProt Q13557); experiment: Inhibition of CAMK2D at 1 uM; in short: as §2
[11] = target: T2, Mitogen-activated protein kinase kinase kinase kinase 3 (Homo sapiens) (UniProt Q8IVH8); experiment: Inhibition of MAP4K3 at 1 uM
T2 sequence (whole entry): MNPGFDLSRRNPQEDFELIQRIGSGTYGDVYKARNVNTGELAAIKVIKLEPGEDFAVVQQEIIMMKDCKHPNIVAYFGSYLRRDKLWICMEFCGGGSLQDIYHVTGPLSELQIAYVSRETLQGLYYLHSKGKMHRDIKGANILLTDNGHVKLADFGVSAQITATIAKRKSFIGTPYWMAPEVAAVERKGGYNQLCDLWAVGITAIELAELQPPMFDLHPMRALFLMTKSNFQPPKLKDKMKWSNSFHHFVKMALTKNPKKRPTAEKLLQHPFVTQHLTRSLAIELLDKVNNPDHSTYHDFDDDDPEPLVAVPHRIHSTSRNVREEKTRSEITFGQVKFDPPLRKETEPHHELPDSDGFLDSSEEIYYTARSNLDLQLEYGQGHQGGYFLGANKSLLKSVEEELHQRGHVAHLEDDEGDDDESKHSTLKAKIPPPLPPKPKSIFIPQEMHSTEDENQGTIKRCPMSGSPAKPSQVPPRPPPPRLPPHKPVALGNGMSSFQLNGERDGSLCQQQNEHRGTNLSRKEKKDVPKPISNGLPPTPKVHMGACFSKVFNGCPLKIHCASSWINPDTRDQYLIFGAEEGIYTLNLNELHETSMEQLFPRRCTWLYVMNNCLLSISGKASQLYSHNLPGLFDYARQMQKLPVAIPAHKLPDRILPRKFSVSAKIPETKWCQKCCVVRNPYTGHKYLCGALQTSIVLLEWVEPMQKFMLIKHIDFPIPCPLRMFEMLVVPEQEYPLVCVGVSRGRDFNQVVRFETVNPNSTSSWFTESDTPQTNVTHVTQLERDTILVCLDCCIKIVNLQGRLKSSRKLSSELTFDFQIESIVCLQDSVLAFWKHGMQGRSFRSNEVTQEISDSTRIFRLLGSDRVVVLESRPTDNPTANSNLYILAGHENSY
In short: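 Single-concentration screen on the Ambit KINOMEscan platform, run against a panel of 250–400 kinases. Per-kinase inhibition was also summarized as S(90), the fraction of kinases inhibited by more than 90%.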

[12] = target: STE20/SPS1-related proline-alanine-rich protein kinase (Homo sapiens) (UniProt Q9UEW8); experiment: Inhibition of STK39 at 1 uM
[13] = target: Serine/threonine-protein kinase 24 (Homo sapiens) (UniProt Q9Y6E0); experiment: Inhibition of MST3 at 1 uM
[14] = tested on: Phosphatidylinositol 4,5-bisphosphate 3-kinase catalytic subunit alpha isoform (Homo sapiens), P42336 [E545A]; experiment: Inhibition of PIK3CA E545A mutant at 1 uM
[15] = tested on: Proto-oncogene tyrosine-protein kinase receptor Ret (Homo sapiens), P07949 [M918T]; experiment: Inhibition of RET M918T mutant at 1 uM

Chain of Bone morphogenetic protein receptor type-1B (Homo sapiens) (O00238 whole entry): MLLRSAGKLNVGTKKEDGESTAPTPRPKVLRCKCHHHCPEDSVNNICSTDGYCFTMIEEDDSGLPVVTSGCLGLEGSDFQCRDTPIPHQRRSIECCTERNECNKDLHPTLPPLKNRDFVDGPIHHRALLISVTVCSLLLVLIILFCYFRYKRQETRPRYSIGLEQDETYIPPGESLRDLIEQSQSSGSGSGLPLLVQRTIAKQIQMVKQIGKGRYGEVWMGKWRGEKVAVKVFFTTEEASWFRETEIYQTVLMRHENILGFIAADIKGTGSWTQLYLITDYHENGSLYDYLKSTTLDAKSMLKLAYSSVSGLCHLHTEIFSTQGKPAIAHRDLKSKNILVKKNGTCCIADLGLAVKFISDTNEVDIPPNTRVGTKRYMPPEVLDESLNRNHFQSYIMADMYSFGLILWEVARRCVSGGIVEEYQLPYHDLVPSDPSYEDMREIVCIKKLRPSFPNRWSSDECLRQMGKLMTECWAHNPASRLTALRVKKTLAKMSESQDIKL
Chain of Casein kinase I isoform gamma-1 (Homo sapiens) (Q9HCP0 whole entry, looked up, canonical isoform): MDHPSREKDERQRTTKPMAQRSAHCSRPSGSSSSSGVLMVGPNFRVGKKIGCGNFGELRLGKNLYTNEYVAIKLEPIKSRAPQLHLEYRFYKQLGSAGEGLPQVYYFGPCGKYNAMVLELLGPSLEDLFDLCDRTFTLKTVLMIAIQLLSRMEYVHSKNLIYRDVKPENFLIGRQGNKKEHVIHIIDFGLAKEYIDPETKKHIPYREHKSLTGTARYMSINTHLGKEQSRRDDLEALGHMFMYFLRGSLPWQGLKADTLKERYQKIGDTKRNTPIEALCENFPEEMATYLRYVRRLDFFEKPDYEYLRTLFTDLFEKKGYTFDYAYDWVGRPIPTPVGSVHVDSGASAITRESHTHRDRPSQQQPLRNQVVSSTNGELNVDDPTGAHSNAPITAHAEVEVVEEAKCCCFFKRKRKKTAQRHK
Chain of Dual specificity protein kinase CLK1 (Homo sapiens) (P49759 whole entry, looked up): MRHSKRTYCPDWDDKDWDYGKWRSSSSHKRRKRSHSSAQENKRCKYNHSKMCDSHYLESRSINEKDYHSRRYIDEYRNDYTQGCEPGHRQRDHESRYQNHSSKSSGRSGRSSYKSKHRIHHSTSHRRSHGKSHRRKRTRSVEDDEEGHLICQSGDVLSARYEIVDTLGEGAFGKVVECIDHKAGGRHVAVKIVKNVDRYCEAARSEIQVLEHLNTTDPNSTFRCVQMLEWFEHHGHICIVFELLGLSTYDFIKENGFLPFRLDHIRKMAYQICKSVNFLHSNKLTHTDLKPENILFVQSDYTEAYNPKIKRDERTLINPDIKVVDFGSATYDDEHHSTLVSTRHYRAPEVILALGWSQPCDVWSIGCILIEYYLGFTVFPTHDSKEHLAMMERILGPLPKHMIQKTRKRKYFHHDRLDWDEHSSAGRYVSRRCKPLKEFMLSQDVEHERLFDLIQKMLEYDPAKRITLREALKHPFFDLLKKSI
Chain of SRSF protein kinase 2 (Homo sapiens) (P78362 whole entry, looked up): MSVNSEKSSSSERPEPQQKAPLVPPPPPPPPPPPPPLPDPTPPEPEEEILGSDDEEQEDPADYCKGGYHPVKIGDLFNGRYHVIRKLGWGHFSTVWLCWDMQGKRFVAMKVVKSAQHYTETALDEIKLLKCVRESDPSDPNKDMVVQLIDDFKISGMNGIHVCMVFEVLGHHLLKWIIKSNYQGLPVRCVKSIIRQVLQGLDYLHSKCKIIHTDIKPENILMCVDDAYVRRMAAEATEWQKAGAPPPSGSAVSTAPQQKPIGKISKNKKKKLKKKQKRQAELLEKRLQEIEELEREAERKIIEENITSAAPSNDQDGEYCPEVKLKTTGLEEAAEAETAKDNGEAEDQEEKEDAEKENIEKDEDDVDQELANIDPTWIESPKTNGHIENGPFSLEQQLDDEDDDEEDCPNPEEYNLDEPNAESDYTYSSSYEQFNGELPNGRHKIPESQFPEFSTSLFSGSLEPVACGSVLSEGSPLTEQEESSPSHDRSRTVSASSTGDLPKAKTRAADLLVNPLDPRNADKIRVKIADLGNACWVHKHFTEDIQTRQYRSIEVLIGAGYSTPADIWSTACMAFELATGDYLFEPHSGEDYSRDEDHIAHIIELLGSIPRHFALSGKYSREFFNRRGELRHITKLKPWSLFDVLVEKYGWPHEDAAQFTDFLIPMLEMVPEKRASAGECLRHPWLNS
Chain of Dual specificity tyrosine-phosphorylation-regulated kinase 1B (Homo sapiens) (Q9Y463 whole entry, looked up, the tested form may be a part): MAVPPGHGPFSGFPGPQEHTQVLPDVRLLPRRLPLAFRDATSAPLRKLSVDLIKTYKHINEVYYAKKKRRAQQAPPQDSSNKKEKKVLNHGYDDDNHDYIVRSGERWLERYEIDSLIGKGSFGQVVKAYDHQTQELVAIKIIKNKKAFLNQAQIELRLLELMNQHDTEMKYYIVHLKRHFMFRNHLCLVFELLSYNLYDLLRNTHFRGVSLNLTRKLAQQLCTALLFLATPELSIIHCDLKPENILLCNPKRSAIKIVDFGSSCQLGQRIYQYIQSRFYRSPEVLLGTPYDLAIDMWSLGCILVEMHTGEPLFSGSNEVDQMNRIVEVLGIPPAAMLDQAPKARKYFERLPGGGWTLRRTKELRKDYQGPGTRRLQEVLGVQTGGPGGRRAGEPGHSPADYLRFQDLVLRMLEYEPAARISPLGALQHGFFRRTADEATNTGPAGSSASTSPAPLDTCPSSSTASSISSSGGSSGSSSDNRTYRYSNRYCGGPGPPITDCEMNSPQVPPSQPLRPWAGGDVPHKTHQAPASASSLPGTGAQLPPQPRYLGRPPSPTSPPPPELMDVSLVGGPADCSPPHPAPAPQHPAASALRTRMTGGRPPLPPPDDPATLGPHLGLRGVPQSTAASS
Chain of MAP kinase-interacting serine/threonine-protein kinase 2 (Homo sapiens) (Q9HBH9 whole entry, looked up): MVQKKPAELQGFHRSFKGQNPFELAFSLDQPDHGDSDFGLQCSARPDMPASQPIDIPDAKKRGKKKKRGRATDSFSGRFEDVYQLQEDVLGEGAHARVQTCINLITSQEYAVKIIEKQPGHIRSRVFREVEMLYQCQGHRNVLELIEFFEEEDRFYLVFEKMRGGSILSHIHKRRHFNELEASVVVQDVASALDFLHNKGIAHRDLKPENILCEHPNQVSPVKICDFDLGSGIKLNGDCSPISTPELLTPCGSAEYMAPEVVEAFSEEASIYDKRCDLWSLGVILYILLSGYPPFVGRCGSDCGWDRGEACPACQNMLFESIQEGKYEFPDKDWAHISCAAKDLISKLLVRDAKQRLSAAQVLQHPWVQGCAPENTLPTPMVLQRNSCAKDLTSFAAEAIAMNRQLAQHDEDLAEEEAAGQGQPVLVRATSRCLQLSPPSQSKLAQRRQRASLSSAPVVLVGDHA
Chain of Ephrin type-A receptor 4 (Homo sapiens) (P54764 whole entry): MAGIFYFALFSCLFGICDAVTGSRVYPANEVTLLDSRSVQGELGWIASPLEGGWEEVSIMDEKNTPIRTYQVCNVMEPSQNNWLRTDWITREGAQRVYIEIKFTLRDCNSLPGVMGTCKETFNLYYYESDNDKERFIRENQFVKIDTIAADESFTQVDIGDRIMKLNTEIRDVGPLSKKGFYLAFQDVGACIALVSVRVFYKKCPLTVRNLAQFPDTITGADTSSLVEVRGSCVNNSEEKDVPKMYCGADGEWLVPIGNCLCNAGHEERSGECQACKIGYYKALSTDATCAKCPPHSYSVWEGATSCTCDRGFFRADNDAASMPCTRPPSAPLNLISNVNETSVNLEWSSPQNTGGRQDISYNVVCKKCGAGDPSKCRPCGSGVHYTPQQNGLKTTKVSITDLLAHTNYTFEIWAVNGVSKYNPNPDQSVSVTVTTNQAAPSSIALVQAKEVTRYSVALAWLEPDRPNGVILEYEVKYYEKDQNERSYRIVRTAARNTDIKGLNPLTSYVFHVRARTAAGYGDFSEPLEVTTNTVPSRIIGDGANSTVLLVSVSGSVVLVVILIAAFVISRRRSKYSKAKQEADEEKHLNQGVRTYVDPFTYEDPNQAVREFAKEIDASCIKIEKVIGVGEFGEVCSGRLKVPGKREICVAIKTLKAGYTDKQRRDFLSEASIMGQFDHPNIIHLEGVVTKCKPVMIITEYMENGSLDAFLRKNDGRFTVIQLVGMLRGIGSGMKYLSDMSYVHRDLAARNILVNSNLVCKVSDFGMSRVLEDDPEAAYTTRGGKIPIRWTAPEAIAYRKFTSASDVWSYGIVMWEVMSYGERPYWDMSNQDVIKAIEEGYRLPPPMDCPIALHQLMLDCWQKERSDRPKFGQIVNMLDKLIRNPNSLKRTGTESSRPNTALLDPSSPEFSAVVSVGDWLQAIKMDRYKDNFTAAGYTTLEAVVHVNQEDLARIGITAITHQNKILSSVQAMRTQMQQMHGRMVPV
Chain of Ribosomal protein S6 kinase alpha-5 (Homo sapiens) (O75582 whole entry, looked up, the tested form may be a part): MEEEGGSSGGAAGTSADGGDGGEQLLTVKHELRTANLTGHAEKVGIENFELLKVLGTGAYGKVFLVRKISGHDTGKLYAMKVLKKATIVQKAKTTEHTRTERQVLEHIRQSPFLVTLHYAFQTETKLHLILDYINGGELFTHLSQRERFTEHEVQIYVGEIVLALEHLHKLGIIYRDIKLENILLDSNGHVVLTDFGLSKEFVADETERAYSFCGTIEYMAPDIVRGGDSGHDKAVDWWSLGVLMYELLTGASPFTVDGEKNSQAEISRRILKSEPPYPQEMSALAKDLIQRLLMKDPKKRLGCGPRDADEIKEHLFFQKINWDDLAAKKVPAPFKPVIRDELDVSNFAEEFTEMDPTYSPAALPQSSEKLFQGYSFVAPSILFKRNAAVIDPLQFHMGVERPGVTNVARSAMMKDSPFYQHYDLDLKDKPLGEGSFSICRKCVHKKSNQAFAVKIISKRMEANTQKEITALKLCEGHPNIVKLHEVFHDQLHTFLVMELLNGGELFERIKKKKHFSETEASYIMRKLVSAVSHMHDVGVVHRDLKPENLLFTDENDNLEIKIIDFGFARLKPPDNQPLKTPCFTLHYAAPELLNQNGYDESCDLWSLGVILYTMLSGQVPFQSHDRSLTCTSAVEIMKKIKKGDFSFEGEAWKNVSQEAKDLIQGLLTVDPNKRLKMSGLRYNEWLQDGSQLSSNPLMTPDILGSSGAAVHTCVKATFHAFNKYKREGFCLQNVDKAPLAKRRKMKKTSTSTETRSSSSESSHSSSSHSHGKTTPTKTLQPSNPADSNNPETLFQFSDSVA

Structure (SMILES) | inhibition [1] [%] | inhibition [2] [%] | inhibition [3] [%] | inhibition [4] [%] | inhibition [5] [%] | inhibition [6] [%] | inhibition [7] [%] | inhibition [8] [%] | inhibition [9] [%] | inhibition [10] [%] | inhibition [11] [%] | inhibition [12] [%] | inhibition [13] [%] | inhibition [14] [%] | inhibition [15] [%]
CN1CCN(c2ccc(-c3cnc4c(c3)N(Cc3cc(Cl)ccc3Cl)CCN4)cn2)CC1 | < 50 | < 50 | < 50 | < 50 | < 50 | < 50 | < 50 | < 50 | < 50 | < 50 | < 50 | < 50 | < 50 | < 50 | < 50
CN1CCN(c2ccc(-c3cnc4c(c3)N(Cc3cc(Cl)ccc3C(F)(F)F)CCN4)cn2)CC1 | < 50 | < 50 | < 50 | < 50 | < 50 | < 50 | < 50 | < 50 | < 50 | < 50 | < 50 | < 50 | < 50 | < 50 | < 50
CN1CCN(c2ccc(-c3cnc4c(c3)N(Cc3c(F)ccc(F)c3Cl)CCN4)cn2)CC1 | < 50 | < 50 | < 50 | < 50 | < 50 | < 50 | < 50 | < 50 | < 50 | < 50 | 91 | < 50 | < 50 | < 50 | < 50
O=C(c1ccc(-c2cnc3c(c2)N(Cc2cc(Cl)ccc2C(F)(F)F)CCN3)cc1)N1CCC(N2CCCC2)CC1 | < 50 |  | < 50 | < 50 | < 50 | < 50 |  |  | < 50 | < 50 | < 50 | 73.2 |  |  | 
COC1CCN(C(=O)c2ccc(-c3cnc4c(c3)N(Cc3cc(Cl)ccc3C(F)(F)F)CCN4)cc2)CC1 | < 50 |  | < 50 | < 50 | < 50 | < 50 |  |  | < 50 | < 50 | < 50 |  |  |  | 
FC(F)(F)c1ccc(Cl)cc1CN1CCNc2ncc(-c3ccnc(N4CCNCC4)c3)cc21 | < 50 | < 50 | < 50 | < 50 | < 50 | < 50 | < 50 | < 50 | < 50 | < 50 | 70 | < 50 | < 50 | < 50 | 67
CN1CCN(c2ccc(-c3cnc4c(c3)N(Cc3cc(F)ccc3F)CCN4)cn2)CC1 | < 50 | < 50 | < 50 | < 50 | < 50 | < 50 | < 50 | < 50 | < 50 | < 50 | < 50 | < 50 | < 50 | < 50 | < 50
O=C(c1ccc(-c2cnc3c(c2)N(Cc2cc(Cl)ccc2C(F)(F)F)CCN3)cc1)N1CCCCC1 | < 50 |  | < 50 | < 50 | < 50 | < 50 |  |  | < 50 | < 50 | < 50 |  |  |  | 
CC(=O)N1CCN(c2cc(-c3cnc4c(c3)N(Cc3cc(Cl)ccc3C(F)(F)F)CCN4)ccn2)CC1 | < 50 | < 50 | < 50 | < 50 | < 50 | < 50 | < 50 | < 50 | < 50 | < 50 | < 50 | < 50 | < 50 | < 50 | < 50
O=C(O)c1ccc(-c2cnc3c(c2)N(Cc2cc(Cl)ccc2C(F)(F)F)CCN3)cc1 | < 50 |  | < 50 | < 50 | < 50 | < 50 |  |  | < 50 | < 50 | < 50 |  |  |  | 
